# Assay results from article PMC6420351 (ACS chemical biology, 2019).
# How the values were obtained:
# CRBP1 [1] = molecular target: T1, CRBP1 (Homo sapiens, UniProt P09455); assay: Fluorescence atROL-replacing; assay type: binding; conditions: for binding to CRBP1: fluorescence titration of holo-CRBP1, 0–10 μM range for O-1918
# T1 sequence (P09455 1-135): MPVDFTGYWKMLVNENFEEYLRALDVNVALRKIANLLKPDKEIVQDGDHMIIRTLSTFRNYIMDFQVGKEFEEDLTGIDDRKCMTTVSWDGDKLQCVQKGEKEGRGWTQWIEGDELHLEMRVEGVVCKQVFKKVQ
# CRBP2 = molecular target: T2, CRBP2 (Homo sapiens, UniProt P50120); assay: Fluorescence-binding assay with CRBP2
# T2 sequence (P50120 1-134): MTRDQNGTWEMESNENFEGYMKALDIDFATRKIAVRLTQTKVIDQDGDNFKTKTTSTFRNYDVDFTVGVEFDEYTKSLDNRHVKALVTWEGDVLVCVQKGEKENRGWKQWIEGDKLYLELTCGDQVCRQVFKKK
# CRBP3 = molecular target: T3, CRBP3 (Homo sapiens, UniProt P82980); assay: Co-crystallization / X-ray structure of CRBP3 with ligand; assay type: binding; conditions: crystal structure PDB 6E5W
# T3 sequence (P82980 1-135): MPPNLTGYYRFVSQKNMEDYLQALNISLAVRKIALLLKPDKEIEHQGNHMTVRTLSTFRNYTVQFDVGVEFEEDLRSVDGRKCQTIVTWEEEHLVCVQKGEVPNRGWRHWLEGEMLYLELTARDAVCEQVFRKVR
# Outline: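 Apo-CRBP3 (8 mg mL−1) preincubated 15 min with 300 μM test compound. Drops made from 1 μL protein plus 1 μL 0.2 M sodium malonate pH 5.0, 20% PEG 3350 (w/v). Grown by sitting-drop vapour diffusion at RT.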
# CRBP4 = molecular target: T4, CRBP4 (Homo sapiens, UniProt Q96R05); assay: Co-crystallization / X-ray structure of CRBP4 with ligand; assay type: binding; conditions: crystal structure PDB 6E6K
# T4 sequence (Q96R05 1-134): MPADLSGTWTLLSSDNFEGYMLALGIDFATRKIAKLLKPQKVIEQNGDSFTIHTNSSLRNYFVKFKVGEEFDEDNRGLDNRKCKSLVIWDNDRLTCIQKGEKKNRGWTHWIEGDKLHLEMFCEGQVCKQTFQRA
# Outline: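 CRBP4 purified with a final 0–0.5 M NaCl gradient in 10 mM Tris/HCl pH 8.0, then concentrated to 6 mg mL−1. Protein preincubated with test compound. Crystallised in 0.2 M NaCl, 0.1 M BisTris pH 6.5, 25% PEG 3350 (w/v) by sitting-drop vapour diffusion at RT.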
# [2] = Detection and quantification of abn-CBD in the ocular tissues; assay type: in vivo, Balb/cJ mice
# Outline: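 Balb/cJ mice (5–8 weeks, dark-adapted ≥24 h) given a single i.p. 15 mg kg−1 dose. At 1–15 h mice were anaesthetised with ketamine and PBS-perfused. Eyes homogenised in PBS/methanol with 100 pmol deuterated test-compound internal standard, then hexane-extracted, dried and redissolved in ethanol. Quantified by LC/MS on a C18 column (70–100% methanol/water over 10 min), positive-mode ESI ion trap.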
# [3] = system: visual cycle retinoid flow; assay: Visual chromophore regeneration after flash; assay type: in vivo, Balb/cJ mice; conditions: 0.25 mg of compound 1.5 h prior to flash bleaching 75% of rhodopsin
# Outline: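 Dark-adapted (≥24 h) Balb/cJ mice given 0.25 mg test compound or DMSO 1.5 h before a flash bleaching 75% of rhodopsin. Kept dark, euthanised 1 min–8 h later; eyes frozen in liquid nitrogen. Under dim red light, eyes homogenised in 40 mM hydroxylamine in PBS/methanol (20 min RT), then hexane-extracted. Normal-phase HPLC (step ethyl acetate/hexane gradient) read at 325 and 360 nm, quantified against standards; n = 4, mean ± sd.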
# LRAT = molecular target: T5, LRAT (Bos taurus, UniProt Q9BGL2); assay: Retinol esterification assay in RPE microsomes; assay type: biochemical; conditions: bovine RPE microsomes preincubated with 10–50 μM
# T5 sequence (Q9BGL2 1-230): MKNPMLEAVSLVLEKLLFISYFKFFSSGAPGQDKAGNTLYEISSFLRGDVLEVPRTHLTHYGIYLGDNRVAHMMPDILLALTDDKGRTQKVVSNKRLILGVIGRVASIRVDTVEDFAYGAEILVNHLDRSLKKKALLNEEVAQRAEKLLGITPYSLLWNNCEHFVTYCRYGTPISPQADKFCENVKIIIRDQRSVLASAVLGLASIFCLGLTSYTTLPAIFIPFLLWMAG
# Outline: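 UV-treated bovine RPE microsomes (~100 μg total protein) in 20 mM Tris/HCl pH 7.4, 1 mM DTT, 1% BSA. Test compound (10, 20 or 50 μM) added before atROL (final 10 μM). Initial rate taken after 5 min at RT, quenched with methanol, extracted with hexane. Normal-phase HPLC (isocratic 10% ethyl acetate/hexane, 325 nm). Retinyl esters quantified against synthetic standards.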
# RDH5 = molecular target: T6, RDH5 (Bos taurus, UniProt Q27979); assay: 11-cis-retinol oxidation assay in RPE microsomes; assay type: biochemical; conditions: bovine RPE microsomes preincubated with 10–50 μM
# T6 sequence (Q27979 1-318): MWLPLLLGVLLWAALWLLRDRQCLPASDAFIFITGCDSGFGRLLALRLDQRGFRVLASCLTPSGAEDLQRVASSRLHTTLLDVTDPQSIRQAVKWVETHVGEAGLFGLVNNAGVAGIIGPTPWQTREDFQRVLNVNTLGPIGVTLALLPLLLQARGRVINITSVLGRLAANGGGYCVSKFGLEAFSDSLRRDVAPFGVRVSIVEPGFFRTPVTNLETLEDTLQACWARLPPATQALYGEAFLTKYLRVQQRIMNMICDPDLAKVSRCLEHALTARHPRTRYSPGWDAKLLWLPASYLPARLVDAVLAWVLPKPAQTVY
# Outline: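 Bovine RPE microsomes (~100 μg total protein) preincubated with 10–50 μM test compound (1:1 to 1:5 molar excess) in 20 mM Tris/HCl pH 8.0, 1% BSA, 20 μM NAD+. 11-cis-Retinol (10 μM) added; 30 °C, 10 min. Stopped with methanol containing 40 mM hydroxylamine, 15 min RT. Hexane extract run on normal-phase HPLC (isocratic 10% ethyl acetate/hexane), detected at 325 nm.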
# RPE65 = RPE65 (Bos taurus, UniProt Q28175); assay: RPE65 isomerization activity assay in RPE microsomes; assay type: biochemical; conditions: bovine RPE microsomes preincubated with 10–50 μM
# Outline: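 UV-bleached bovine RPE microsomes were the RPE65 source, reacting in the presence of CRALBP. Microsomes preincubated with 10–50 μM test compound (1:1 to 1:5 molar excess). Reaction started with atROL (final 10 μM) and run at 30 °C for 30 min. Products extracted with hexane and analysed by normal-phase HPLC.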
# [4] = system: recovery of visual sensitivity; assay: Scotopic full-field ERG recovery after photobleach; assay type: in vivo, Balb/cJ mice; conditions: 30 mg/kg; ERG 4 h after flash bleaching ~50% of visual pigment
# [5] = system: light-induced retinal damage; assay: Bright light-induced retinal degeneration; assay type: in vivo, Balb/cJ mice; conditions: IP injection 1.5 h prior to light; OCT and histology a week later
# cannabinoid receptor 1 = conditions: cited from earlier work
# cannabinoid receptor 2 = conditions: cited from earlier work
# rodents = conditions: previous studies of wound healing, vasodilation, diabetes; cited from earlier work
# CRBP1 [6] = conditions: read-out: affinity for atROL; cited from earlier work
# RPE65, sequence (Q28175 whole entry): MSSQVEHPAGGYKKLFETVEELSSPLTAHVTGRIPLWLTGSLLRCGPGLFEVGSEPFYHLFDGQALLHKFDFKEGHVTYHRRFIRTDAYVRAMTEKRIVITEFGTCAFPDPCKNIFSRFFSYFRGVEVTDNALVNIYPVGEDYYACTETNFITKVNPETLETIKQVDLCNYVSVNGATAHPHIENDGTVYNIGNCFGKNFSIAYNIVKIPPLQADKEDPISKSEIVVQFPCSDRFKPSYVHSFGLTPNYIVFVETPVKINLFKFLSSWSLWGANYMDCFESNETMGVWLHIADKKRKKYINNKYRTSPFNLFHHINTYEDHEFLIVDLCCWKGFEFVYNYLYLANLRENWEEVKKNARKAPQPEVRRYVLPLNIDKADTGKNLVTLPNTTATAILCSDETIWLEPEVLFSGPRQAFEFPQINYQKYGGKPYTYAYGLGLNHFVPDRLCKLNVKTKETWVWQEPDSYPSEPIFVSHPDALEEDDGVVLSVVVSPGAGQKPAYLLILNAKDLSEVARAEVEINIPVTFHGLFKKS
smiles,measurement,setting,value
"C=C(C)[C@@H]1CCC(C)=C[C@H]1c1c(OC)cc(C)cc1OC [O-1918, 1,3-dimethoxy-5-methyl-2-[(1R,6R)-3-methyl-6-prop-1-en-2-ylcyclohex-2-en-1-yl]benzene]",binding to CRBP1,CRBP1 [1],abolished the meaningful binding
"C=C(C)[C@@H]1CCC(C)=C[C@H]1c1c(C)cc(O)cc1O [abn-CBDO, 5-methyl-4-[(1R,6R)-3-methyl-6-prop-1-en-2-ylcyclohex-2-en-1-yl]benzene-1,3-diol]",apparent affinity lowered compared with abn-CBD,CRBP1 [1]; fold change of Ki vs abn-CBD,4.3 times
"C=C(C)[C@@H]1CCC(C)=C[C@H]1c1c(O)cc(O)cc1CCCCC [abn-CBD, 4-[(1R,6R)-3-Methyl-6-prop-1-en-2-ylcyclohex-2-en-1-yl]-5-pentylbenzene-1,3-diol]",Ki,CRBP1 [1],~67 nM
same,interaction with CRBP2,CRBP2,absence of interaction
same,binding to CRBP3,CRBP3,bind abn-CBD similarly to CRBP1
same,binding to CRBP4,CRBP4,bind abn-CBD similarly to CRBP1
same,half-life,"[2]; Balb/cJ, mouse, eye (PBS-perfused, homogenised), ip, 15 mg/kg",~7 h
same,time of maximum ocular level after the injection,[2]; single IP dose 15 mg kg^−1,2 h
same,maximum ocular level,"[2]; single IP dose 15 mg kg^−1, PBS-perfused mouse eyes",58 pmol/eye
same,atROL level during chromophore regeneration,[3],transient accumulation of atROL
same,rate of 11-cis-retinal regeneration,[3],noticeably slower
same,rate of all-trans-retinal clearance vs control,[3],no differences
same,effect on LRAT enzymatic activity,LRAT,did not cause a measurable decline
same,effect on RDH5 enzymatic activity,RDH5,did not cause a measurable decline
same,effect on RPE65 enzymatic activity,RPE65,did not cause a measurable decline
same,recovery of a-wave and b-wave amplitudes after light illumination,[4],slower
same,protection against light-induced retinal damage,[5],largely protected against the light-induced retinal damage
same,interaction with cannabinoid receptor 1,cannabinoid receptor 1,does not interact
same,interaction with cannabinoid receptor 2,cannabinoid receptor 2,does not interact
same,toxicity in rodents,rodents,did not report toxicity
"C=C(C)[C@@H]1CCC(C)=CC1c1c(O)cc(C)cc1O (stereo partly drawn) [CBDO, 5-methyl-2-[(6R)-3-methyl-6-prop-1-en-2-ylcyclohex-2-en-1-yl]benzene-1,3-diol]",Ki,CRBP1 [1],~1700 nM
same,fold increase of the Ki value,CRBP1 [1]; further increase relative to abn-CBDO,6.3 fold
"CC1=C(/C=C/C(C)=C/C=C/C(C)=C/CO)C(C)(C)CCC1 [atROL, all-trans-retinol]",Ki,CRBP1 [1],~34 nM
same,Kd,CRBP1 [6],< 1 nM
C=C(C)[C@H]1CC=C(C)CC1 [limonene],binding to CRBP1,CRBP1 [1],did not observe limonene interacting
